Each block holds one compound with its values, some of them ahead of it. Activity calls are given as the source filed them. No cut-off for these calls is given here.
What was measured:
MDA-MB-231 [1] = assay: Inhibition of cell migration in human MDA-MB-231 cells assessed as total number of cells at 10 uM after 24 hrs by transwell migration assay relative to control; values are per cent of control; conditions: MDA-MB-231, 24 h
MDA-MB-231 [2] = assay: Cytotoxicity against human MDA-MB-231 cells assessed as colony formation at 10 uM after 2 weeks relative to control; type: cell-based; conditions: mda-mb-231, 336 h
In short: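 Clonogenic assay: MDA-MB-231 cells grown for 14 days in six-well plates with or without 10 μM compound. Colony formation expressed as % of DMSO vehicle control.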

MDA-MB-231 [3] = assay: Inhibition of cell invasion in human MDA-MB-231 cells assessed as total number of cells at 10 uM after 24 hrs by matrigel invasion assay relative to control; type: functional; conditions: MDA-MB-231, 24 h
MDA-MB-231 [4] = assay: Inhibition of cell migration in human MDA-MB-231 cells assessed as total number of cells after 24 hrs by transwell migration assay; type: functional, cell-based; conditions: for IC50: MDA-MB-231, 24 h
In short: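 Dose-response transwell migration in MDA-MB-231 cells: 2.5 × 10^4 cells in serum-free upper chamber, 5% FBS in the lower chamber.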

HeLa [5] = assay: Inhibition of cell migration in human HeLa cells assessed as total number of cells at 10 uM after 24 hrs by transwell migration assay relative to control; type: functional
HeLa [6] = assay: Cytotoxicity against human HeLa cells assessed as colony formation at 10 uM after 2 weeks relative to control; type: cell-based; conditions: 336 h
A549 = assay: Inhibition of cell migration in human A549 cells assessed as total number of cells at 10 uM after 24 hrs by transwell migration assay relative to control; type: functional; conditions: A549, 24 h
MDA-MB-231 [7] = assay: Inhibition of serum-induced actin-rich membrane protrusion in human MDA-MB-231 cells assessed as reduction of f-actin intensity at 10 uM after overnight incubation by fluorescent microscopic analysis; type: functional
In short: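 MDA-MB-231 cells serum-starved with or without 10 μM compound, then serum-stimulated for 2 h to induce actin-rich membrane protrusions. F-actin was stained and imaged by fluorescence microscopy, and f-actin intensity was quantified against DMSO-treated cells.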

MDA-MB-231 [8] = assay: Reduction of fascin localization in actin-rich membrane protrusion in human MDA-MB-231 cells at 10 uM by immuno fluorescence microscopic analysis; type: functional, cell-based

Structure (SMILES): O=C(Nc1nc(-c2ccccc2)cs1)c1cccnc1
- level, % of control at 10 µM (MDA-MB-231 [1]): 80.8%
- Activity (MDA-MB-231 [2]): 102.8%

Structure (SMILES): COc1cc(OC)c(-c2csc(NC(=O)c3ccccc3)n2)c(OC)c1
- level, % of control at 10 µM (MDA-MB-231 [1]): 59.2%
- Activity (MDA-MB-231 [2]): 108.8%

Structure (SMILES): O=C(Nc1nc(-c2ccccc2)cs1)c1ccco1
- level, % of control at 10 µM (MDA-MB-231 [1]): 88%
- Activity (MDA-MB-231 [2]): 98.8%

Structure (SMILES): Cc1ccc(-c2csc(N(C)C(=O)c3cccs3)n2)c(C)c1
- level, % of control at 10 µM (MDA-MB-231 [1]): 72.2%
- Activity (MDA-MB-231 [2]): 97.7%

Structure (SMILES): CCCCCC(=O)Nc1nc(-c2ccccc2)cs1
- level, % of control at 10 µM (MDA-MB-231 [1]): 75.2%
- Activity (MDA-MB-231 [2]): 90.7%

Structure (SMILES): O=C(Nc1nc(-c2ccccc2)cs1)c1ccc(Br)cc1
- level, % of control at 10 µM (MDA-MB-231 [1]): 103%
- Activity (MDA-MB-231 [2]): 98.6%

Structure (SMILES): COc1cc(OC)c(-c2cs/c(=N/C(=O)c3ccccc3)n2C)c(OC)c1
- level, % of control at 10 µM (MDA-MB-231 [1]): 40.6%
- Activity (MDA-MB-231 [2]): 94%

Structure (SMILES): O=C(Nc1nc(-c2ccccc2)cs1)C1CCCCC1
- level, % of control at 10 µM (MDA-MB-231 [1]): 92.7%
- Activity (MDA-MB-231 [2]): 103.4%

Structure (SMILES): COc1ccc(C(=O)/N=c2/scc(-c3ccccc3)n2C)cc1OC
- level, % of control at 10 µM (MDA-MB-231 [1]): 35.9%
- Activity (MDA-MB-231 [2]): 40.9%

Structure (SMILES): Cn1c(-c2ccccc2)cs/c1=N/C(=O)c1cccnc1
- level, % of control at 10 µM (MDA-MB-231 [1]): 62%
- Activity (MDA-MB-231 [2]): 111.5%

Structure (SMILES): Cn1c(-c2ccccc2)cs/c1=N/C(=O)c1cccs1
- level, % of control at 10 µM (MDA-MB-231 [1]): 43.3%
- Activity (MDA-MB-231 [2]): 85%

Structure (SMILES): CN(C(=O)C1CCCCC1)c1nc(-c2ccccc2)cs1
- level, % of control at 10 µM (MDA-MB-231 [1]): 72.7%
- Activity (MDA-MB-231 [2]): 97.5%

Structure (SMILES): CCCCCC(=O)N(C)c1nc(-c2ccccc2)cs1
- level, % of control at 10 µM (MDA-MB-231 [1]): 71.4%
- Activity (MDA-MB-231 [2]): 127.5%

Structure (SMILES): CCCCCCCCCCCC(=O)N(C)c1nc(-c2ccccc2)cs1
- level, % of control at 10 µM (MDA-MB-231 [1]): 80%
- Activity (MDA-MB-231 [2]): 111.1%

Structure (SMILES): COc1cc(OC)c(-c2csc(N(C)C(=O)c3ccccc3)n2)c(OC)c1
- level, % of control at 10 µM (MDA-MB-231 [1]): 91.5%
- Activity (MDA-MB-231 [2]): 110.4%

- IC50 (MDA-MB-231 [4]): 1290 nM
Structure (SMILES): O=C(Nc1nc(-c2ccccc2)cs1)c1ccccc1
- level, % of control at 10 µM (MDA-MB-231 [1]): 31.3%
- inhibition at 10 µM (MDA-MB-231 [3]): 40%
- Activity (MDA-MB-231 [2]): 105.2%
- inhibition at 10 µM (HeLa [5]): 60%

- IC50 (MDA-MB-231 [4]): 2080 nM
Structure (SMILES): CCn1c(-c2ccccc2)cs/c1=N/C(=O)c1cccs1
- level, % of control at 10 µM (MDA-MB-231 [1]): 32.1%
- Activity (HeLa [6]): 45%
- inhibition at 10 µM (MDA-MB-231 [3]): 40%
- Activity (MDA-MB-231 [2]): 97.7%
- inhibition at 10 µM (HeLa [5]): 60%

Structure (SMILES): CN(C(=O)c1ccc(Br)cc1)c1nc(-c2ccccc2)cs1
- level, % of control at 10 µM (MDA-MB-231 [1]): 78.2%
- Activity (MDA-MB-231 [2]): 107.7%

Structure (SMILES): O=C(Nc1nc(-c2ccccc2)cs1)c1ccc(Cl)cc1
- level, % of control at 10 µM (MDA-MB-231 [1]): 78%
- Activity (MDA-MB-231 [2]): 95%

- IC50 (MDA-MB-231 [4]): 2490 nM
Structure (SMILES): O=C(Nc1nc(-c2ccccc2)cs1)c1cccs1
- level, % of control at 10 µM (MDA-MB-231 [1]): 34.5%
- inhibition at 10 µM (MDA-MB-231 [3]): 40%
- Activity (MDA-MB-231 [2]): 85.9%
- inhibition at 10 µM (HeLa [5]): 60%

- IC50 (MDA-MB-231 [4]): 2870 nM
Structure (SMILES): O=C(Nc1nc(-c2ccccc2)cs1)c1ccncc1
- level, % of control at 10 µM (MDA-MB-231 [1]): 32.3%
- inhibition at 10 µM (MDA-MB-231 [3]): 40%
- Activity (MDA-MB-231 [2]): 95.5%
- inhibition at 10 µM (HeLa [5]): 60%

Structure (SMILES): Cc1ccc(-c2csc(NC(=O)c3cccs3)n2)c(C)c1
- level, % of control at 10 µM (MDA-MB-231 [1]): 40.9%
- Activity (MDA-MB-231 [2]): 67.5%

Structure (SMILES): COc1ccc(C(=O)N(C)c2nc(-c3ccccc3)cs2)cc1OC
- level, % of control at 10 µM (MDA-MB-231 [1]): 43.5%
- Activity (MDA-MB-231 [2]): 97.1%

- IC50 (MDA-MB-231 [4]): 1120 nM
Structure (SMILES): Cn1c(-c2ccccc2)cs/c1=N/C(=O)c1ccc(Cl)cc1
- level, % of control at 10 µM (MDA-MB-231 [1]): 28.1%
- inhibition at 10 µM (MDA-MB-231 [3]): 40%
- Activity (MDA-MB-231 [2]): 98.2%
- inhibition at 10 µM (HeLa [5]): 60%

Structure (SMILES): Cn1c(-c2ccccc2)cs/c1=N/C(=O)c1ccc(Br)cc1
- level, % of control at 10 µM (MDA-MB-231 [1]): 59.7%
- Activity (MDA-MB-231 [2]): 63.8%

Structure (SMILES): CCN(C(=O)c1ccco1)c1nc(-c2ccccc2)cs1
- level, % of control at 10 µM (MDA-MB-231 [1]): 54.5%
- Activity (MDA-MB-231 [2]): 96.5%

Structure (SMILES): COc1ccc(C(=O)Nc2nc(-c3ccccc3)cs2)cc1OC
- level, % of control at 10 µM (MDA-MB-231 [1]): 18.6%
- Activity (MDA-MB-231 [2]): 57.3%

- IC50 (MDA-MB-231 [4]): 189 nM
Structure (SMILES): Cn1c(-c2ccccc2)cs/c1=N/C(=O)c1ccccc1
- level, % of control at 10 µM (MDA-MB-231 [1]): 13%
- Activity (HeLa [6]): Toxic
- inhibition at 10 µM (MDA-MB-231 [3]): 40%
- Activity (MDA-MB-231 [2]): 25.2%
- inhibition at 10 µM (HeLa [5]): 60%

- IC50 (MDA-MB-231 [4]): 366 nM
Structure (SMILES): CN(C(=O)c1ccccc1)c1nc(-c2ccccc2)cs1
- level, % of control at 10 µM (MDA-MB-231 [1]): 39.2%
- inhibition at 10 µM (MDA-MB-231 [3]): 40%
- Activity (MDA-MB-231 [2]): 123.4%
- inhibition at 10 µM (HeLa [5]): 60%

Structure (SMILES): Cc1ccc(-c2cs/c(=N/C(=O)c3cccs3)n2C)c(C)c1
- level, % of control at 10 µM (MDA-MB-231 [1]): 37.1%
- Activity (MDA-MB-231 [2]): 102.3%

- IC50 (MDA-MB-231 [4]): 1010 nM
Structure (SMILES): CCCCCCCCCCCC(=O)Nc1nc(-c2ccccc2)cs1
- level, % of control at 10 µM (MDA-MB-231 [1]): 28.3%
- Activity (HeLa [6]): Non-toxic
- inhibition at 10 µM (MDA-MB-231 [3]): 40%
- Activity (MDA-MB-231 [2]): 71.5%
- inhibition at 10 µM (HeLa [5]): 60%

- IC50 (MDA-MB-231 [4]): 839 nM
Structure (SMILES): Cc1ccc(-c2csc(NC(=O)c3ccccc3)n2)c(C)c1
- level, % of control at 10 µM (MDA-MB-231 [1]): 33.7%
- inhibition at 10 µM (MDA-MB-231 [3]): 40%
- Activity (MDA-MB-231 [2]): 85%
- inhibition at 10 µM (HeLa [5]): 60%

- IC50 (MDA-MB-231 [4]): 176 nM
Structure (SMILES): Cc1ccc(-c2cs/c(=N/C(=O)c3ccccc3)n2C)c(C)c1
- inhibition at 10 µM (A549): 80%
- inhibition at 10 µM (MDA-MB-231 [7]): 55%
- level, % of control at 10 µM (MDA-MB-231 [1]): 14.3%
- Activity (HeLa [6]): 85%
- Activity (MDA-MB-231 [8]): Active
- inhibition at 10 µM (MDA-MB-231 [3]): 60%
- Activity (MDA-MB-231 [2]): 120.9%
- inhibition (MDA-MB-231 [4]): Dose-dependent effect
- inhibition at 10 µM (HeLa [5]): 80%

Structure (SMILES): Nc1nc(-c2ccccc2)cs1
- level, % of control at 10 µM (MDA-MB-231 [1]): 86%
- Activity (MDA-MB-231 [2]): 103.6%

Structure (SMILES): COc1cc(C(=O)Nc2nc(-c3ccccc3)cs2)cc(OC)c1OC
- level, % of control at 10 µM (MDA-MB-231 [1]): 46.5%
- Activity (MDA-MB-231 [2]): 80.9%

Structure (SMILES): CN(C(=O)C1CCCC1)c1nc(-c2ccccc2)cs1
- level, % of control at 10 µM (MDA-MB-231 [1]): 54.3%
- Activity (MDA-MB-231 [2]): 132.4%

Structure (SMILES): COc1cc(C(=O)/N=c2/scc(-c3ccccc3)n2C)cc(OC)c1OC
- level, % of control at 10 µM (MDA-MB-231 [1]): 26.5%
- Activity (MDA-MB-231 [2]): 75.4%

Structure (SMILES): Cc1ccc(-c2csc(N)n2)c(C)c1
- level, % of control at 10 µM (MDA-MB-231 [1]): 45.5%
- Activity (MDA-MB-231 [2]): 110.9%

Structure (SMILES): O=C(Nc1nc(-c2ccccc2)cs1)C1CCCC1
- level, % of control at 10 µM (MDA-MB-231 [1]): 68.2%
- Activity (MDA-MB-231 [2]): 99.8%

Structure (SMILES): Cn1c(-c2ccccc2)cs/c1=N/C(=O)c1ccco1
- level, % of control at 10 µM (MDA-MB-231 [1]): 77.6%
- Activity (MDA-MB-231 [2]): 107.3%
